This note sets out measurements from the RNAGym collection of RNA variant scans (doi:10.1126/science.aae0568).

Fewer inactive variants are shown than the library holds.

The chains are these.
B1: tRNA (parent)
chain: GUUCCGUUGGCGUAAUGGUAACGCGUCUCCCUCCUAAGGAGAAGACUGCGGGUUCGAGUCCCGUACGGAACG

Variants of B1 are the subject of the data set. Description: yeast fitness relative to wild type (ratio to wild type); higher = fitter; tRNA-Arg(CCU), competitive growth, 37 C, YPD. In short, it runs like this:
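Changes in genotype frequencies gave Darwinian fitness relative to wild type. Frequencies were read by 100-nucleotide paired-end sequencing of gene amplicons before and after pooled Saccharomyces cerevisiae strains, carrying tRNA-Arg(CCU) gene variants at the native locus, were competed in YPD at 37°C for 24 hours in six replicates. A genotype was kept only with ≥ 100 starting reads, and estimates < 0.5 were set to 0.5.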
With C33G A45G C55G G56C, the yeast fitness is not above 0.5.

G18C A20G C30A: the yeast fitness was not above 0.5.

Consider U19G C24A C34G, for which the yeast fitness was 0.75.

With U16C A65G A70C, the yeast fitness was 0.786.

For the variant A20C G25C C33A C55A, the yeast fitness is not above 0.5.

Turning to A57G C62U, the yeast fitness amounted to 0.781.

G48A G52C A57C C62A: the yeast fitness was not above 0.5.

On to U7G A70G, for which the yeast fitness was 0.993.

In the case of G17C C29A A57U, the yeast fitness is not above 0.5.

In the case of C5U C11G C34U A42C C61A A70U, the yeast fitness is not above 0.5.

Turning to U19C A45U, the yeast fitness worked out at 0.923.

Turning to C5A U26A G51C C61G, the yeast fitness is not above 0.5.

In the case of C61U U64A, the yeast fitness was 0.606.

With C31G C46U A65U, the yeast fitness amounted to 0.789.

With A14U C30A C66U, the yeast fitness stood at 0.547.

As for C4U C33G, the yeast fitness was 0.722.

For the variant A14C C24U U35C C55U, the yeast fitness is not above 0.5.

For the variant A36U G44A, the yeast fitness was found to be 0.578.

For the variant A20U C27G C29A, the yeast fitness is not above 0.5.

As to G6A G17A C27U C31G C66G, the yeast fitness is not above 0.5.

As for U16G A37U A45C, the yeast fitness is not above 0.5.

Regarding G6A U47G, the yeast fitness stood at 0.594.

For U26C C31U C49G, the yeast fitness is 0.622.

As to G9A G48A G50C, the yeast fitness stood at 0.581.

For G6C G50A A70U, the yeast fitness stood at 0.633.

For the variant A36U G52C, the yeast fitness turned out to be 0.53.

As to U53C G67A, the yeast fitness worked out at 0.808.

Consider U35A C60G G63A, for which the yeast fitness amounted to 0.503.

With C29U C61U, the yeast fitness stood at 0.706.

Consider C24U C33U C34G A40U, for which the yeast fitness is not above 0.5.

As for U7A A36C G51C, the yeast fitness is not above 0.5.

U13C C27G A36G U54G: the yeast fitness is not above 0.5.

With A14G C30A C34G, the yeast fitness was 0.508.

As for A42U C46U A69C, the yeast fitness is 0.9.

For A20U A42C, the yeast fitness came to 0.648.

For the variant G23A A36U, the yeast fitness was determined as 0.536.

In the case of C4A A21C C22U, the yeast fitness worked out at 0.651.

In the case of C29G U32C A70C, the yeast fitness was 0.555.

Take C4U A37U G52A: the yeast fitness is not above 0.5.

On to C4G C24A C46U C60A, for which the yeast fitness stood at 0.521.

C5A U7A A21G G67C: the yeast fitness worked out at 0.541.

Turning to G12A G52C C55U A65U, the yeast fitness is not above 0.5.

C4U C11U C22G: the yeast fitness came to 0.629.

Consider A14U G56A, for which the yeast fitness was 0.619.

On to A20C C30A C55A, for which the yeast fitness was 0.571.

Consider U19G G52C C62A, for which the yeast fitness is not above 0.5.

Consider G23C G38A C61U, for which the yeast fitness worked out at 0.578.

Regarding G6C U7G G17C C60G, the yeast fitness stood at 0.574.

Take A42U A45U: the yeast fitness was found to be 1.09.

Consider A36U A69U, for which the yeast fitness came to 0.623.

Consider C30G U59G C66A, for which the yeast fitness is not above 0.5.

As to U8A C27U A43U, the yeast fitness was not above 0.5.

For the variant C11U G18A C62A A70C, the yeast fitness is not above 0.5.

As to C27U C34A U54C, the yeast fitness is not above 0.5.

For the variant G48A C60G, the yeast fitness was found to be 0.583.

With A21G C22A A40U, the yeast fitness was not above 0.5.

On to G10A A21G C22U, for which the yeast fitness was found to be 0.606.

C5U G17A A40U A42C C49A C66A: the yeast fitness was determined as 0.593.

In the case of G9A C34A A45C, the yeast fitness came out at 0.541.

As for U8A U13A A14C G56C, the yeast fitness was not above 0.5.

With A15U U35A A43U C46U, the yeast fitness turned out to be 0.695.

For the variant U2G G12A U13A G25C U28A C33A G63C U64C C66U, the yeast fitness is not above 0.5.

As to C4G U26A C49U, the yeast fitness is not above 0.5.

For U2A G10A A20G U35C, the yeast fitness is not above 0.5.

A21G C22A G56A A65C: the yeast fitness amounted to 0.528.

C5U C27G C60A: the yeast fitness was not above 0.5.

Consider G18A G67A, for which the yeast fitness came out at 0.675.

On to C4U C5G G12A A14U U54A A57U, for which the yeast fitness is not above 0.5.

U3C G58A C61U A70G: the yeast fitness stood at 0.777.

Consider G6C U16A G18C C22G C49U, for which the yeast fitness was not above 0.5.

For G17A C29G U47A G51A, the yeast fitness was not above 0.5.

For U19A A36U, the yeast fitness was 0.653.

For the variant C5U G51C C55A C62U A65U A69U, the yeast fitness was not above 0.5.

With U3A G6A G12A A20G C22G U26A G48C G68U, the yeast fitness was not above 0.5.

With A37G A40C, the yeast fitness was 0.685.

Consider C22G C31A C49G G63C A69U, for which the yeast fitness turned out to be 0.603.

As to U13G A20U A42G U59A A65G, the yeast fitness was not above 0.5.

As to C22G C30G G68A, the yeast fitness is not above 0.5.

With U19G A43C G63U U64A, the yeast fitness was not above 0.5.

On to C11G C29A U54A A57U, for which the yeast fitness is not above 0.5.

With U16A G50C C55U U59G C66U G67A, the yeast fitness was not above 0.5.

For A15C G23C G39C G63A A69C, the yeast fitness was not above 0.5.

On to C24A U26A C31A, for which the yeast fitness came out at 0.544.

As to G17C U26C C46U A65U, the yeast fitness was 0.558.

For U26C A37U U47C U54A, the yeast fitness was not above 0.5.

Consider A20C A21C G23C C30G A65U C66U, for which the yeast fitness was not above 0.5.

Regarding C11G C27G U28G, the yeast fitness was 0.626.

In the case of C5G A21G U26C C49A U54C A65G, the yeast fitness was not above 0.5.

As to C5G G17C G25A A70G, the yeast fitness is not above 0.5.

As to A42C U54A G67C A69U, the yeast fitness was 0.571.

With U32C C34U A45U, the yeast fitness stood at 0.662.

As to U16G C24U U28C A36C A65C, the yeast fitness was 0.58.

As to U7G G12A U13C C33U C34U A42C G50A, the yeast fitness is not above 0.5.

Take U16C U32G C34G U53A G63C: the yeast fitness was not above 0.5.

With C4U U19C A43U, the yeast fitness is 0.955.

Take G6A C24U U54G A65U: the yeast fitness was not above 0.5.

For the variant C5G G39A, the yeast fitness was 0.725.

U19C G23C C61G: the yeast fitness was not above 0.5.

Regarding G6C G38C C46A, the yeast fitness worked out at 0.54.

Consider A20U C66U A70U, for which the yeast fitness came to 0.646.

As for U19C A36U A70U, the yeast fitness was not above 0.5.

For U19C U54A, the yeast fitness stood at 0.559.

With U26A A42C C49U C60G U64C C66A, the yeast fitness is not above 0.5.

Take A15C U32A: the yeast fitness is 0.595.

On to C5G C29U A40G A57G, for which the yeast fitness is not above 0.5.

Consider U8A A21C C29A G39A U54G G58C, for which the yeast fitness was not above 0.5.

As for U8G A14U U16C A40U G48C, the yeast fitness was not above 0.5.

With C60A A69C, the yeast fitness came out at 0.752.

C31U G38C G63A G68C A69G: the yeast fitness is 0.673.

As for U19A U26C C49G C66G, the yeast fitness is not above 0.5.

Turning to A37C G44C G52C G58A, the yeast fitness is not above 0.5.

As to C5U C11U U32G C33A U47A C62U C66G, the yeast fitness was not above 0.5.

As for G41C U64G, the yeast fitness stood at 0.735.

Regarding U2C A40C G52C G67A, the yeast fitness stood at 0.56.

On to U3C A40G C46A C62G A69U, for which the yeast fitness was not above 0.5.

Turning to C5G U13G A20U A37G, the yeast fitness came to 0.514.

As to G10A G52C, the yeast fitness is 0.528.

In the case of C11U C60U C62U, the yeast fitness is not above 0.5.

For the variant U2G C24G C29G C31G, the yeast fitness is 0.515.

Regarding U2C C11U U59A, the yeast fitness turned out to be 0.586.

As to C5U U7A C34U G56A G67A, the yeast fitness is not above 0.5.

C5U U16A U47C: the yeast fitness stood at 0.785.

Take G10C A45G C61A A70G: the yeast fitness was not above 0.5.

Take C5U G17C A21U A40G U47G G48C: the yeast fitness was not above 0.5.

Consider U3A A14G C55U G63C, for which the yeast fitness was not above 0.5.

With U35G A57C A70C, the yeast fitness is not above 0.5.

Take C5U U7C C24A C61U: the yeast fitness is not above 0.5.

As to C49U A57U, the yeast fitness was 0.632.

With A14G C24A C31U A40U, the yeast fitness was not above 0.5.

As for G17A C24G C33G C60U, the yeast fitness was not above 0.5.

Regarding U8C C30G C31G C55U, the yeast fitness is not above 0.5.

Regarding U16A G17C A43U A45C C46A, the yeast fitness was found to be 0.613.

As for G12A U54A, the yeast fitness was determined as 0.679.

For C29G U35C G38C A57G, the yeast fitness was not above 0.5.

In the case of G18C C27U G68C, the yeast fitness is 0.548.

C24U C46U C60U: the yeast fitness came out at 0.513.

On to G18A C46A, for which the yeast fitness came to 0.692.

With G10A C34G A40C C46G, the yeast fitness was not above 0.5.

C5U A45G A69G: the yeast fitness was determined as 0.909.

In the case of A36U A57G, the yeast fitness turned out to be 0.582.

As to U3A A15C U16A U35A G52C C55A, the yeast fitness is not above 0.5.

As to U13C A14U U32C, the yeast fitness is 0.53.

Regarding G25A A37U U54A, the yeast fitness is not above 0.5.

For U2C A57U C62U U64C, the yeast fitness was not above 0.5.

As to A14G A15C C46A U64G A65U, the yeast fitness was not above 0.5.

U3C U19A A65G: the yeast fitness was determined as 0.796.

Consider C30G G58C G63C, for which the yeast fitness is not above 0.5.

Regarding A20G G52C, the yeast fitness was found to be 0.613.

Consider C22G C24A, for which the yeast fitness was determined as 0.673.

Consider A20U G50C, for which the yeast fitness stood at 0.638.

As to G25C C60G, the yeast fitness worked out at 0.665.

A15U G17C A45U C49G A70U: the yeast fitness was 0.528.

For C4U G39A A42G G67A, the yeast fitness was not above 0.5.

As to A14C G18A C22G A57U C61G, the yeast fitness was not above 0.5.

C5U A14C C62A: the yeast fitness came out at 0.504.

On to G52C A57U A69U, for which the yeast fitness was not above 0.5.

For the variant C4G G17A G25C C66U, the yeast fitness is not above 0.5.

Take C30U G44A G56A: the yeast fitness is not above 0.5.

Consider G23A C66G, for which the yeast fitness was 0.659.

With C30U A40G C49U, the yeast fitness came to 0.632.

For C11U U16C C33A U53C C66G G67U, the yeast fitness is not above 0.5.

Take U19C U26C: the yeast fitness is 0.928.

For G41A A45G G56A, the yeast fitness turned out to be 0.582.

In the case of C5A G10U C30U A43C A69C, the yeast fitness is not above 0.5.

For the variant G68C A70G, the yeast fitness was found to be 0.897.

G12C U13C U16A C29G G44C C49G A57C: the yeast fitness was not above 0.5.

With G12A G44C A65G, the yeast fitness is 0.649.
